ChEMBL document CHEMBL2057093, “New oxirane derivatives of 1,4-naphthoquinones and their evaluation against T. cruzi epimastigote forms” (Bioorg Med Chem, 2012)

What was measured:
[1] = test system: Trypanosoma cruzi; experiment: Antitrypanosomal activity against Trypanosoma cruzi Y epimastigotes assessed as cell death at 50 uM after 72 hrs by propidium iodide staining-based flow cytometric analysis; format: functional
Procedure, shortened: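 T. cruzi Y epimastigotes at 5 × 10^5 cells/mL exposed to compound at 50 µM for 72 h. Cells then centrifuged (1500 g), washed in PBS and stained with 30 µg/mL propidium iodide for 15 min. Flow cytometry acquired 10,000 events in the epimastigote gate, and PI-positive cells were counted as dead. Mean and SD from at least two independent experiments in duplicate.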

[2] = test system: Trypanosoma cruzi; experiment: Antitrypanosomal activity against Trypanosoma cruzi Y epimastigotes after 72 hrs by Neubauer counter-based microscopic analysis; format: functional, organism-based
Procedure, shortened: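 T. cruzi Y epimastigotes (10^6 cells/mL) grown in BHI medium with 10% fetal bovine serum at 28 °C and exposed to compounds from 5 mM DMSO stocks for 72 h. Parasites counted directly in a Neubauer chamber by light microscopy. Untreated and 1% DMSO (v/v) cultures served as negative controls. IC50 (50% growth inhibition) computed by Probit analysis.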

[3] = Cytotoxicity against african green monkey Vero cells after 72 hrs by spectrophotometric analysis; format: cell-based; details: chlorocebus sabaeus
Procedure, shortened: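 VERO kidney fibroblasts kept in DMEM with 5% fetal bovine serum and HEPES. Seeded at 10^5 cells/well and allowed to adhere 24 h at 37 °C, then exposed to compounds for 72 h. Cells were PBS-washed, fixed in 0.2% formaldehyde, stained 1 h with 0.2% Coomassie Brilliant Blue R-250, and eluted with 1% SDS. Absorbance read at 595 nm. CC50 by Probit from triplicate runs.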

| Compound | Activity [1] | IC50 [2] | CC50 at 72 h [3] |
| --- | --- | --- | --- |
| C=CCOC1=CC(=O)c2ccccc2C1=O | 86.3% | 0.02 µM | < 1 µM |
| COC1=CC(=O)c2ccccc2C12CO2 (stereo not given) | 74.2% | 1.13 µM | 44 µM |
| O=C1C(Cl)=C(Cl)C(=O)c2ccccc21 [Dichlon] | 84.3% | 0.09 µM | 6.3 µM |
| COC1=CC(=O)c2ccccc2C1=O [2-Methoxy-1,4-naphthoquinone] | 82.3% | 3.19 µM | 13 µM |
| CC1(C)CC2=C(O1)C(=O)c1ccccc1C2=O | 91.4% | 8.8 µM | 2.7 µM |
| O=C1C(Cl)=C(Cl)C2(CO2)c2ccccc21 (stereo not given) | 84.7% | 9.48 µM | 19 µM |
| CC1(C)CCC2=C(O1)C(=O)C1=C(CCCC1)C2=O | 84.2% | 16.3 µM | 11.7 µM |
| CC1(C)CCC2=C(O1)C(=O)c1ccccc1C2=O [ALPHA-LAPACHONE] | 82.7% | 3.19 µM | 1.2 µM |
| CC1(C)CCC2=C(O1)C1(CO1)C1=C(CCCC1)C2=O (stereo not given) | 17.9% | 16.4 µM | 58.1 µM |
| CC1(C)CCC2=C(O1)c1ccccc1C(=O)C2=O [LAPACHONE] | 91.3% | < 3.1 µM | < 3.1 µM |
| CC1(C)CCC2=C(O1)C1(CO1)c1ccccc1C2=O (stereo not given) | 85.6% | 0.05 µM | > 50 µM |
| C=CCOC1=CC(=O)c2ccccc2C12CO2 (stereo not given) | 84.5% | 0.2 µM | < 1 µM |
| CC1(C)CC2=C(O1)C1(CO1)c1ccccc1C2=O (stereo not given) | 88.5% | 19.3 µM | 19 µM |
| O=C(Cn1ccnc1[N+](=O)[O-])NCc1ccccc1 [BENZNIDAZOLE] | 26.8% | 11.5 µM | 48 µM |
| CC1(C)CCC23CC2(O1)C(=O)c1ccccc1C3=O (stereo not given) | 3.1% | 60.9 µM | 66 µM |
